From ChEMBL document CHEMBL4665831, “Ultrapotent Inhibitor of Clostridioides difficile Growth, Which Suppresses Recurrence In Vivo” (J Med Chem, 2020)

Key:
Clostridioides difficile [1] = experiment: Antimicrobial activity against Clostridioides difficile ATCC BAA 1801 assessed as reduction in microbial growth after 48 hrs by broth microdilution method; assay type: functional
In short: (§1)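 Broth microdilution: a 0.5 McFarland suspension was diluted in brain heart infusion supplemented (BHIS) broth to ~5 × 10^5 CFU/mL. Agents were serially diluted and plates incubated anaerobically at 37°C for 48 h.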

Lactobacillus crispatus [2] = experiment: Antibacterial activity against Lactobacillus crispatus HM-103 assessed as reduction in microbial growth after 48 hrs by broth microdilution method
In short: (§2)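 Gut commensal MICs by broth microdilution: a 0.5 McFarland suspension was diluted to ~5 × 10^5 CFU/mL in BHIS broth (Bacteroides) or MRS broth (Lactobacillus). Agents were serially diluted and incubated 48 h at 37°C. MIC was read by visual inspection of growth.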

Clostridioides difficile [3] = experiment: Antimicrobial activity against Clostridioides difficile ATCC 43255 assessed as reduction in microbial growth after 48 hrs by broth microdilution method; assay type: functional; in short: as §1
Clostridioides difficile [4] = experiment: Antimicrobial activity against Clostridioides difficile NR-32904 P30 assessed as reduction in microbial growth after 48 hrs by broth microdilution method; assay type: functional; in short: as §1
Enterococcus faecium = experiment: Antimicrobial activity against vancomycin-resistant Enterococcus faecium ATCC 700221 assessed as reduction in microbial growth after 48 hrs by CLSI based broth microdilution method; assay type: functional
In short: (§3)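 CLSI broth microdilution: strains were grown aerobically overnight on tryptone soy agar at 37°C. A 0.5 McFarland suspension was diluted to ~5 × 10^5 CFU/mL in cation-adjusted Mueller-Hinton broth (E. coli) or tryptone soy broth (enterococci), and agents were serially diluted.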

Clostridioides difficile [5] = experiment: Antimicrobial activity against Clostridioides difficile NR-13435 isolate 9 assessed as reduction in microbial growth after 48 hrs by broth microdilution method; assay type: functional; in short: as §1
Clostridioides difficile [6] = experiment: Antimicrobial activity against Clostridioides difficile NR-32895 P19 assessed as reduction in microbial growth after 48 hrs by broth microdilution method; assay type: functional; in short: as §1
Lactobacillus gasseri = experiment: Antibacterial activity against Lactobacillus gasseri HM-400 assessed as reduction in microbial growth after 48 hrs by broth microdilution method; in short: as §2
Clostridioides difficile [7] = experiment: Antimicrobial activity against Clostridioides difficile NR-13432 isolate 6 assessed as reduction in microbial growth after 48 hrs by broth microdilution method; assay type: functional; in short: as §1
Clostridioides difficile [8] = experiment: Antimicrobial activity against Clostridioides difficile NR-32883 P2 assessed as reduction in microbial growth after 48 hrs by broth microdilution method; assay type: functional; in short: as §1
Bacteroides fragilis [9] = experiment: Antibacterial activity against Bacteroides fragilis HM-709 assessed as reduction in microbial growth after 48 hrs by broth microdilution method; assay type: organism-based; in short: as §2
Lactobacillus crispatus [10] = experiment: Antibacterial activity against Lactobacillus crispatus HM-371 assessed as reduction in microbial growth after 48 hrs by broth microdilution method; in short: as §2
Bacteroides fragilis [11] = experiment: Antibacterial activity against Bacteroides fragilis HM-711 assessed as reduction in microbial growth after 48 hrs by broth microdilution method; assay type: organism-based; in short: as §2
Phocaeicola dorei = experiment: Antibacterial activity against Bacteroides dorei HM-719 assessed as reduction in microbial growth after 48 hrs by broth microdilution method; assay type: organism-based; in short: as §2
Enterococcus faecalis = experiment: Antimicrobial activity against vancomycin-resistant Enterococcus […] ATCC 51299 assessed as reduction in microbial growth after 48 hrs by CLSI based broth microdilution method; assay type: functional; in short: as §3
Clostridioides difficile [12] = experiment: Antimicrobial activity against Clostridioides difficile NR-32891 P13 assessed as reduction in microbial growth after 48 hrs by broth microdilution method; assay type: functional; in short: as §1
Escherichia coli = experiment: Antimicrobial activity against Escherichia coli JW55031 harboring TolC mutant assessed as reduction in microbial growth after 48 hrs by CLSI based broth microdilution method; assay type: functional; in short: as §3
[13] = molecular target: Cyclin-dependent kinase 2 (Homo sapiens, UniProt P24941); experiment: Inhibition of human CDK2 expressed in sf9 insect cells
Clostridioides difficile [14] = experiment: Antibacterial activity against Clostridioides difficile ATCC 43255 infected in CDI mouse model assessed as survival rate at 10 mg/kg, po for 5 days relative to control; assay type: functional; conditions: ATCC 43255, po, 120 h, time 5 day
Clostridioides difficile [15] = experiment: Antimicrobial activity against Clostridioides difficile ATCC 43255 assessed as drug resistance by measuring frequency of mutation at 20 times of MIC after 48 hrs; assay type: functional
Clostridioides difficile [16] = experiment: Antimicrobial activity against Clostridioides difficile ATCC 43255 assessed as drug resistance by measuring frequency of mutation at 15 times of MIC after 48 hrs; assay type: functional
Clostridioides difficile [17] = experiment: Antibacterial activity against Clostridioides difficile ATCC 43255 infected in CDI mouse model assessed as bacterial recurrence at 10 mg/kg, po for 5 days and measured on day 21 relative to control; assay type: functional; conditions: time 21 day

Compound: COc1ccc(Cl)cc1-c1nnc(NC(=O)c2ccc(SC(F)(F)F)cc2)o1
- MIC (Clostridioides difficile [1]): 4.7 µM

Compound: O=C(Nc1nnc(-c2ccc(F)cc2)o1)c1ccc(SC(F)(F)F)cc1
- MIC (Clostridioides difficile [1]): 10.4 µM

Compound: Cc1ncc([N+](=O)[O-])n1CCO [METRONIDAZOLE]
- MIC (Lactobacillus crispatus [2]): > 373.9 µM
- MIC (Clostridioides difficile [3]): 1.46 µM
- MIC (Clostridioides difficile [4]): 1.46 µM
- MIC (Enterococcus faecium): > 374 µM
- MIC (Clostridioides difficile [5]): 0.7 µM
- MIC (Clostridioides difficile [6]): 1.46 µM
- MIC (Lactobacillus gasseri): > 373.9 µM
- MIC (Clostridioides difficile [7]): 1.46 µM
- MIC (Clostridioides difficile [8]): 0.7 µM
- MIC (Bacteroides fragilis [9]): 11.68 µM
- MIC (Lactobacillus crispatus [10]): > 373.9 µM
- MIC (Bacteroides fragilis [11]): 5.84 µM
- MIC (Phocaeicola dorei): 5.84 µM
- MIC (Enterococcus faecalis): > 374 µM
- MIC (Clostridioides difficile [12]): 0.7 µM
- MIC (Clostridioides difficile [1]): 1.46 µM

Compound: O=C(Nc1nnc(-c2ccccc2F)o1)c1ccc(SC(F)(F)F)cc1
- MIC (Clostridioides difficile [1]): 10.4 µM

Compound: CC(=O)NC[C@H]1CN(c2ccc(N3CCOCC3)c(F)c2)C(=O)O1 [LINEZOLID]
- MIC (Enterococcus faecium): 3 µM
- MIC (Escherichia coli): 47.4 µM
- MIC (Enterococcus faecalis): 3 µM

Compound: GENTAMICIN
- MIC (Escherichia coli): 0.52 µM

Compound: O=C(Nc1nnc(-c2cccc(Cl)c2)o1)c1ccc(SC(F)(F)F)cc1
- MIC (Clostridioides difficile [1]): 0.08 µM

Compound: CCc1c(Cl)c(O)c(Cl)c(O)c1C(=O)O[C@H]1[C@H](O)[C@H](OC)[C@H](OC/C2=C\C=C\C[C@H](O)/C(C)=C/[C@H](CC)[C@@H](O[C@@H]3OC(C)(C)[C@@H](OC(=O)C(C)C)[C@H](O)[C@@H]3O)/C(C)=C/C(C)=C/C[C@@H]([C@@H](C)O)OC2=O)O[C@@H]1C [FIDAXOMICIN]
- MIC (Lactobacillus crispatus [2]): > 60.5 µM
- MIC (Clostridioides difficile [3]): 0.01 µM
- MIC (Clostridioides difficile [4]): 0.01 µM
- MIC (Clostridioides difficile [5]): 0.06 µM
- MIC (Clostridioides difficile [6]): 0.03 µM
- MIC (Lactobacillus gasseri): > 60.5 µM
- MIC (Clostridioides difficile [7]): 0.06 µM
- MIC (Clostridioides difficile [8]): 0.03 µM
- MIC (Bacteroides fragilis [9]): > 60.5 µM
- MIC (Lactobacillus crispatus [10]): > 60.5 µM
- MIC (Bacteroides fragilis [11]): > 60.5 µM
- MIC (Phocaeicola dorei): > 60.5 µM
- MIC (Clostridioides difficile [12]): 0.01 µM
- MIC (Clostridioides difficile [1]): 0.06 µM

Compound: COc1cccc(-c2nnc(NC(=O)c3ccc(SC(F)(F)F)cc3)o2)c1
- MIC (Clostridioides difficile [1]): 10.1 µM

Compound: O=C(Nc1nnc(-c2cccc(C(F)(F)F)c2)o1)c1ccc(SC(F)(F)F)cc1
- MIC (Clostridioides difficile [1]): 0.04 µM

Compound: CC(C)c1ccc(-c2nnc(NC(=O)c3ccc(SC(F)(F)F)cc3)o2)cc1
- MIC (Clostridioides difficile [1]): 314 µM

Compound: Cc1ccc(-c2nnc(NC(=O)c3ccc(SC(F)(F)F)cc3)o2)cc1
- MIC (Clostridioides difficile [1]): 10.5 µM

Compound: CN1CC[C@H](c2c(O)cc(O)c3c(=O)cc(-c4ccccc4)oc23)[C@H](O)C1
- IC50 [13]: 2400 nM

Compound: O=C(Nc1nnc(-c2ccccc2)o1)c1ccc(SC(F)(F)F)cc1
- MIC (Clostridioides difficile [1]): 5.5 µM

Compound: COc1ccc(-c2nnc(NC(=O)c3ccc(SC(F)(F)F)cc3)o2)cc1
- MIC (Clostridioides difficile [1]): 10.1 µM

Compound: O=C(Nc1nnc(-c2ccccn2)o1)c1ccc(SC(F)(F)F)cc1
- MIC (Clostridioides difficile [1]): 21.8 µM

Compound: O=C(Nc1nnc(-c2cccc(F)c2)o1)c1ccc(SC(F)(F)F)cc1
- MIC (Clostridioides difficile [1]): 0.08 µM

Compound: O=C(Nc1nnc(-c2ccccc2Cl)o1)c1ccc(SC(F)(F)F)cc1
- MIC (Clostridioides difficile [1]): 10 µM

Compound: O=C(Nc1nnc(-c2cccs2)o1)c1ccc(SC(F)(F)F)cc1
- MIC (Clostridioides difficile [1]): 1.4 µM

Compound: O=C(Nc1nnc(-c2ccc(C(F)(F)F)cc2)o1)c1ccc(SC(F)(F)F)cc1
- MIC (Clostridioides difficile [1]): 0.29 µM

Compound: O=C(Nc1nnc(-c2ccc(Cl)cc2)o1)c1ccc(SC(F)(F)F)cc1
- MIC (Clostridioides difficile [1]): 5 µM

Compound: CN[C@H](CC(C)C)C(=O)N[C@H]1C(=O)N[C@@H](CC(N)=O)C(=O)N[C@H]2C(=O)N[C@H]3C(=O)N[C@H](C(=O)N[C@H](C(=O)O)c4cc(O)cc(O)c4-c4cc3ccc4O)[C@H](O)c3ccc(c(Cl)c3)Oc3cc2cc(c3O[C@@H]2O[C@H](CO)[C@@H](O)[C@H](O)[C@H]2O[C@H]2C[C@](C)(N)[C@H](O)[C@H](C)O2)Oc2ccc(cc2Cl)[C@H]1O [VANCOMYCIN]
- MIC (Lactobacillus crispatus [2]): 1.4 µM
- survival at 10 mg/kg (Clostridioides difficile [14]): 100%
- Activity (Clostridioides difficile [15]): <1.1 10^-9No_unit
- MIC (Clostridioides difficile [3]): 0.7 µM
- Activity (Clostridioides difficile [16]): <1.1 10^-9No_unit
- MIC (Clostridioides difficile [4]): 0.7 µM
- MIC (Clostridioides difficile [5]): 0.7 µM
- MIC (Clostridioides difficile [6]): 0.7 µM
- MIC (Lactobacillus gasseri): <= 0.7 uM
- MIC (Clostridioides difficile [7]): 0.2 µM
- MIC (Escherichia coli): > 44.2 µM
- MIC (Clostridioides difficile [8]): 0.4 µM
- MIC (Bacteroides fragilis [9]): 22.1 µM
- MIC (Lactobacillus crispatus [10]): 1.4 µM
- MIC (Bacteroides fragilis [11]): 44.2 µM
- Activity (Clostridioides difficile [17]): 83.3%
- MIC (Phocaeicola dorei): 44.2 µM
- MIC (Enterococcus faecalis): > 44.2 µM
- MIC (Clostridioides difficile [12]): 0.4 µM
- MIC (Clostridioides difficile [1]): 0.7 µM

Compound: O=C(Nc1nnc(-c2ccc(Cl)cc2Cl)o1)c1ccc(SC(F)(F)F)cc1
- MIC (Clostridioides difficile [1]): 0.07 µM
